Test results taken from PMC3979326 (Science signaling, 2012).
Square brackets hold non-standard residues; d marks the D form. Ends that are not written are not given here. pY = N[C@@H](Cc1ccc(OP(=O)(O)O)cc1)C(=O)O

Assays:
[1] = system: EGF-dependent activation of Akt (RTK-mediated activation of PI3Kβ); test: EGF-dependent Akt activation; assay type: cell-based; conditions: intact cells, cell line not named; fig. S7B
[2] = system: PC3 cells (PTEN-null prostate cancer); test: MTT proliferation, PC3 cells; assay type: cell-based; conditions: 30 μM peptides, 200 nM TGX221, means ± SEM of three experiments, Fig. 6A
[3] = system: Gβγ-mediated activation of Akt via PI3Kβ; test: Gβγ-mediated Akt activation; assay type: cell-based; conditions: for effect on Gβγ-mediated increase in Akt phosphorylation at Thr308: 30 μM peptide, Fig. 5A, fig. S7A; for effect on Gβγ-dependent activation of Akt (need for cell entry): fig. S7C, labeled versus unlabeled peptide
Procedure, shortened: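 HEK 293 cells were grown in DMEM with 10% FBS and transfected with human p85α, myc-p110β, myc-Akt, with or without FLAG-Gβ1 and HA-Gγ2. After overnight serum starvation, cells received myristoylated peptide (30 µM final, from DMSO stock) or TGX-221 (50 nM) for 30 min before lysis. Anti-myc immunoprecipitates were blotted for Akt and pT308-Akt, and the pAkt:total Akt ratio was quantified.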

[4] = system: p110β–Gβ-p85α-icSH2–Gγ-C68S fusion heterotrimer; test: Lipid kinase activity, fusion heterotrimer; assay type: biochemical, human; conditions: fig. S3A
532KK-DD mutant PI3Kβ = test: Lipid kinase activity, 532KK-DD mutant PI3Kβ; assay type: biochemical, human; conditions: pY (substrate stock 900 nM); compared with wild-type; Fig. 1F, S4A, S4B
Procedure, shortened: (§1)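 Recombinant PI3Kβ from baculovirus-infected insect cells was assayed on lipid vesicles at 1 mg/ml final (5% PIP2, 20% PS, 45% PE, 15% DOPC, 10% cholesterol, 5% sphingomyelin, by weight). Threefold enzyme stocks were 75 nM in Hepes pH 7.5, MgCl2, EDTA. Threefold substrate stocks carried 900 nM RTK-pY and/or 1.5 µM Gβ1γ2. The read-out was 32P-PIP3 captured on nitrocellulose, washed in 1 M NaCl/1% phosphoric acid.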

loop-swap mutant PI3Kβ = test: Lipid kinase activity, loop-swap mutant PI3Kβ; assay type: biochemical, human; conditions: pY (substrate stock 900 nM); compared with wild-type; Fig. 1F, S4A, S4B
Procedure, shortened: as §1

[5] = system: p110β with p85-i or p85-ic; test: Activity of p110β with p85 truncation constructs; assay type: biochemical; conditions: p85-i (iSH2 only) or p85-ic (iSH2-cSH2); fig. S9
p110β = conditions: ref [7]; cited from earlier work
wild-type PI3Kβ = test: Lipid kinase activity, wild-type PI3Kβ from insect cells; assay type: biochemical, human; conditions: no pY; Fig. 1F
Procedure, shortened: as §1

[6] = system: 532KK-DD mutant PI3Kβ in HEK 293E cells; test: Gβγ-mediated Akt activation, 532KK-DD mutant PI3Kβ; assay type: cell-based, human; conditions: myc-Akt, Western blot, Fig. 2A
Procedure, shortened: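 HEK 293E cells were transfected with human p85α, mutant myc-p110β and myc-Akt, with or without FLAG-Gβ1 and HA-Gγ2, then serum-starved overnight. After anti-myc immunoprecipitation, pT308-Akt and total Akt were blotted and quantified by densitometry or infrared imaging. The pAkt:total Akt ratio is expressed as percent of basal.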

p101–p110γ dimer = test: Gβγ-dependent activation of class IB PI3K; conditions: fig. S8A
[7] = system: NIH3T3 cells transfected with 12V-Ras; test: Soft agar colony formation, oncogenic Ras; assay type: cell-based; conditions: Fig. 5E
Procedure, shortened: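 Transfected NIH 3T3 cells were grown in DMEM with 10% calf serum. Two days after transfection, 2,500 cells/well were plated in 0.3% top agar over 0.6% bottom agar. Myristoylated peptide was present at 30 µM in both gels and the medium. Colonies were counted 3 weeks later.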

p110β protein = test: Abundance of p110β protein in cells; assay type: cell-based; conditions: Fig. 5, C and D
[8] = system: NIH3T3 cells transfected with p110β and p85α (PI3Kβ-dependent transformation); test: Soft agar colony formation, PI3Kβ-transfected NIH3T3 cells; assay type: cell-based
[9] = system: NIH3T3 cells transfected with p110β and p85α; test: Focus formation assay, PI3Kβ-transfected NIH3T3 cells; assay type: cell-based; conditions: 30 μM peptide; two weeks; crystal violet; Fig. 5D
Procedure, shortened: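 NIH 3T3 cells were plated at 2×10^5 cells/well and transfected with myc-p110β and p85α plasmids. Cells were grown two weeks with medium changed every two days, with myristoylated peptide at 30 µM in the medium throughout. Cells were then fixed and stained with crystal violet, and foci were counted per well.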

[10] = system: NIH3T3 cells transfected with plasmid encoding PI3Kβ; test: Proliferation of PI3Kβ-transfected NIH3T3 cells; assay type: cell-based; conditions: fig. S7D
PLC-β = test: Gβγ-mediated PLC-β activation in cells; assay type: cell-based; conditions: COS-7 cells, 30 μM, 30 min before LiCl; [3H]inositol phosphates; fig. S8C
Procedure, shortened: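 COS-7 cells were transiently transfected with or without Gβγ plasmids. Reactions were stopped with ice-cold 50 mM formic acid and neutralised with 150 mM NH4OH after lysis. [3H]inositol phosphates were isolated on Dowex columns and quantified.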

[11] = system: NIH3T3 cells expressing p110β and p85α; test: Boyden chamber migration, PI3Kβ-expressing NIH3T3 cells; assay type: cell-based
p110β–Rab5 binding = test: Rab5 pulldown assay; conditions: GST-Rab5 pulldown; fig. S8, E and F
Procedure, shortened: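 HEK 293T cells were transfected with wild-type or mutant myc-p110β plus p85α. Lysates were incubated with GTPγS-Rab5 or GST beads, washed, and bound proteins blotted.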

[12] = system: PC3 cells co-cultured with macrophages; test: Collagen invasion assay, macrophage-dependent PC3 invasion; assay type: cell-based; conditions: collagen I gel, 24 hours, confocal microscopy; two experiments; Fig. 6D
Procedure, shortened: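 BAC-1.2F5 macrophages and PC-3 cells were vitally labelled with red and green CellTracker dyes and co-cultured at 2.5:1. After attachment, cells were overlaid with collagen I gel and incubated 24 h with or without test peptide. Invasion into the 3D gel was quantified by laser scanning confocal detection of dye fluorescence.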

PC3 cells = test: Boyden chamber chemotaxis, PC3 cells; assay type: cell-based; conditions: 10% FBS, 20 μM (Fig. 6C legend), three experiments
Procedure, shortened: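 PC-3 cells (5×10^4) were seeded on inserts with 8.0 µm pores. The upper chamber held serum-free medium with DMSO or myristoylated test peptide. The lower chamber held medium with 10% FBS plus DMSO or peptide.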

[13] = system: LPA-stimulated Akt phosphorylation in NIH3T3 cells; test: LPA-stimulated Akt activation; assay type: cell-based; conditions: 30 μM peptide, 10 nM LPA for 5 min, Western blot, Fig. 5B
adenylyl cyclase 2 = test: Adenylyl cyclase assay, synergistic activation by Gβγ and Gαs; assay type: biochemical; conditions: 30 μM; 20 nM each Gαs and Gβγ; Sf9 membranes; 10 min at 30°C; fig. S8B
PLCβ3 = test: In vitro Gβγ-mediated activation of PLCβ; assay type: biochemical; conditions: PLCβ3 1 nM, 10 min at 30°C, [3H]PIP2; fig. S8D
Procedure, shortened: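 Reactions used recombinant PLCβ3 with a range of peptide concentrations, with or without 200 nM Gαq and with or without Gβγ. Buffer was 20 mM Hepes pH 7.2, 70 mM KCl, 3 mM EGTA, 10 mM NaF, 20 µM AlCl3, 5 mM MgCl2. Substrate was 33 µM PIP2/333 µM PE with [3H]PIP2, free Ca2+ 200 nM. Reactions were stopped with 10% TCA plus BSA, and supernatant counted by scintillation.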

p101–p110γ dimer (PI3Kγ) = test: Lipid kinase activity, immunopurified p101–p110γ, Gβγ-stimulated; assay type: biochemical; conditions: 1 μM p110β-peptide or QEHA, 10 μM SIGK; 200 nM Gβγ; lipid kinase assay
Procedure, shortened: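 Peptides were prepared in 20 mM Tris-HCl pH 7.4, 10 mM NaCl: test peptide 1 µM, scrambled 1 µM, SIGK 10 µM, QEHA 1 µM. Each was preincubated with 200 nM recombinant lipidated Gβγ for 30 min on ice, then with lipid vesicles 10 min on ice. Immunopurified PI3Kγ was added for 10 min before the kinase assay. Data are means ± SEM of triplicates, representative of two to three experiments.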

## Cc1cc(C(C)Nc2ccccc2)c2nc(N3CCOCC3)cc(=O)n2c1 (stereo not drawn) [TGX221, reference compound]
[1]
  effect on EGF-dependent activation of Akt: substantial inhibitory effect
[2]
  effect on PC3 cell proliferation: unaffected
[3]; HEK 293E cells with p110β, p85α, myc-Akt, Gβ1γ2, TGX-221 50 nM, 30 min, fig. S5A
  effect on Gβγ-dependent Akt activation (TGX-221): specifically inhibited

## ESDGG[pY]MDMSKDESID[pY]VPMLDMKGDIKYADIE
[4]
  stimulation of fusion heterotrimer: could be stimulated
532KK-DD mutant PI3Kβ
  activation of mutant PI3Kβ by pY (532KK-DD): activated to a similar extent
loop-swap mutant PI3Kβ
  activation of mutant PI3Kβ by pY (loop-swap): activated to a similar extent

## Gβγ: Recombinant human Gβ1, N-terminally hexahistidine-tagged bovine wild-type Gγ2
[4]
  stimulation of fusion heterotrimer: could be stimulated
[5]
  stimulation of p110β associated with p85-i or p85-ic: stimulates p110β
[3]; HEK 293E cells, wild-type PI3Kβ, myc-Akt, Western blot, Fig. 2A
  pT308-Akt in presence of exogenous Gβγ, wild-type PI3Kβ: marked increase
p110β
  stimulation of p110β in the absence of p85: stimulates p110β
wild-type PI3Kβ
  PI3Kβ activation by Gβγ in the absence of pY: activated PI3Kβ in the absence of pY
[6]
  Akt activation in presence of exogenous Gβγ, 532KK-DD mutant: complete loss of Akt activation

## KAAEIASSDSANVSSRGGKKFLPV [myristoylated p110β-peptide]
p101–p110γ dimer
  effect on Gβγ-dependent activation of class IB PI3K (p101–p110γ): no effect
[7]
  effect on cellular transformation by oncogenic Ras: no effect
p110β protein
  effect on abundance of p110β protein: did not reduce the abundance of p110β protein
[8]; 30 μM peptide in gels and media, colonies counted after 3 weeks, Fig. 5C
  effect on PI3Kβ-dependent transformation, soft agar colony formation: inhibited
[9]
  effect on PI3Kβ-dependent transformation, focus formation: inhibited
[10]
  effect on proliferation of PI3Kβ-transfected NIH3T3 cells: neither the myristoylated peptide nor pertussis toxin inhibited the proliferation
[1]
  effect on EGF-dependent activation of Akt: no effect
PLC-β
  effect on Gβγ-mediated activation of PLC-β in cells: no effect
[11]; Boyden chamber towards 10% FBS, 24 hours, 30 μM, Fig. 5F
  effect on enhanced migration of PI3Kβ-transfected NIH3T3 cells: blocked the enhanced migration
p110β–Rab5 binding
  effect on binding of p110β to Rab5: no effect
[2]
  effect on PC3 cell proliferation: proliferation was inhibited
[12]
  effect on macrophage-dependent PC3 cell invasion: blocked
PC3 cells
  effect on chemotaxis of PC3 cells toward serum: inhibited the chemotaxis
[3]; 30 min, Western blot
  effect on Gβγ-mediated increase in Akt phosphorylation at Thr308: completely inhibited
[3]; listed as myristoylated
  effect on Gβγ-dependent activation of Akt (need for cell entry): inhibited Gβγ-dependent activation of Akt
[13]
  effect on LPA-stimulated increase in Akt phosphorylation at Thr308: completely inhibited
Adenylyl cyclase 2
  effect on synergistic activation of adenylyl cyclase by Gβγ and Gαs: no effect

## KAAEIASSDSANVSSRGGKKFLPV [p110β-peptide]
PLCβ3
  effect on Gβγ-mediated activation of PLC-β in vitro: no effect
p101–p110γ dimer (PI3Kγ)
  effect on Gβγ-mediated activation of p101–p110γ dimers: no effect on Gβγ-mediated activation of p101–p110γ dimers
[3]; listed as unlabeled peptide
  effect on Gβγ-dependent activation of Akt (need for cell entry): no such effect

## NGAEKVGSADSKSIAFVSLKARSP [myristoylated scrambled peptide, reference compound]
[9]
  effect on PI3Kβ-dependent transformation, focus formation: but not the myristoylated scrambled peptide, inhibited
[2]
  effect on PC3 cell proliferation: unaffected
[3]; 30 min, Western blot
  effect on Gβγ-mediated increase in Akt phosphorylation at Thr308: minimal effects
[13]
  effect on LPA-stimulated increase in Akt phosphorylation at Thr308: minimal effects

## QEHAQEPERQYMHIGTMVEFAYALVGK
p101–p110γ dimer (PI3Kγ)
  effect on Gβγ-mediated activation of p101–p110γ dimers: inhibited

## SIGKAFKILGYPDYD
p101–p110γ dimer (PI3Kγ)
  effect on Gβγ-mediated activation of p101–p110γ dimers: inhibited

## pertussis toxin [reference compound]
[8]; pertussis toxin, NIH3T3 cells, fig. S6, B and C
  effect on wild-type p110β-enhanced transformation: inhibited
[10]
  effect on proliferation of PI3Kβ-transfected NIH3T3 cells: neither the myristoylated peptide nor pertussis toxin inhibited the proliferation
[11]; pertussis toxin, fig. S6, B and C
  effect on wild-type p110β-enhanced migration: inhibited
[2]
  effect on PC3 cell proliferation: proliferation was inhibited
